Measured values from ChEMBL document CHEMBL5036345, “Identification of a dual acting SARS-CoV-2 proteases inhibitor through in silico design and step-by-step biological characterization” (Eur J Med Chem, 2021).
Where a SMILES comes first, the peptide text is derived from it. [ ]: non-standard residue; d: D form. The star is where a group is joined. AllylGly = C=CC[C@H](N)C(=O)O; Boc = CC(C)(C)OC(=O)*; NHBn = c1ccc(CN*)cc1; NHtBu = CC(C)(C)N*; ClAc = O=C(CCl)*

Columns and labels:
[1] = system: SARS-CoV-2; assay: Antiviral activity against Severe acute respiratory syndrome coronavirus 2 UC-1074 infected in African green monkey Vero cells assessed as reduction in plaque formation measured after 5 days by microscopic analysis; type: functional, organism-based; details: Severe acute respiratory syndrome coronavirus 2, UC-1074, Vero, 120 h
[2] = system: SARS-CoV-2; assay: Antiviral activity against Severe acute respiratory syndrome coronavirus 2 UC-1075 infected in African green monkey Vero cells assessed as reduction in plaque formation measured after 5 days by microscopic analysis; type: functional, organism-based; details: Severe acute respiratory syndrome coronavirus 2, UC-1075, Vero, 120 h
[3] = Cytotoxicity against African green monkey Vero cells assessed as effect on cell morphology by microscopic analysis; type: cell-based; details: chlorocebus sabaeus
In short: (§1)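 Vero cells were treated with a compound dilution series in DMEM 2% FCS for 5 days at 37 °C, in parallel with the antiviral assay. MCC is the lowest concentration giving a microscopically detectable change in morphology. CC50 is the concentration halving cell number in mock-infected cultures, counted by Coulter counter.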

[4] = system: Vero; assay: Cytotoxicity against African green monkey Vero cells assessed as reduction in cell viability by coulter counter method; type: cell-based; details: chlorocebus sabaeus; in short: as §1
[5] = Inhibition of SARS CoV-2 main protease using DABCYL-KTSAVLQ1SGFRKM-E(EDANS)-NH2 as substrate preincubated for 30 mins followed by substrate addition and measured after 4 hrs by multimode microplate reader assay; parameters: species or system Severe acute respiratory syndrome coronavirus 2
[6] = Inhibition of SARS CoV-2 papain-like protease using Z-Arg-Leu-Arg-Gly-Gly-AMC as substrate preincubated for 30 mins followed by substrate addition and measured after 50 mins by multimode plate reader method; parameters: species or system Severe acute respiratory syndrome coronavirus 2
[7] = target: Spike glycoprotein (Severe acute respiratory syndrome coronavirus 2, UniProt P0DTC2); assay: Binding affinity to CM5 sensor chip immobilized SARS-CoV-2 spike glycoprotein assessed as dissociation constant by SPR analysis
In short: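 Spike protein (1.25 μM in 10 mM sodium acetate, pH 4.59) was amine-coupled to about 11500 RU, with the first channel as reference. Running buffer was 10× diluted HBS-P plus 5% DMSO. Compounds at 0.75–100 μM were injected at 25 °C and 20 μL/min, with 90 s association and 600 s dissociation. Runs were in triplicate; KD came from a global 1:1 fit.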

Row | SMILES | EC50 [1] [µM] | EC50 [2] [µM] | MCC [3] [µM] | CC50 [4] [µM] | IC50 [5] [µM] | IC50 [6] [µM] | Kd [7] [µM]
1 | CCC(CC)COC(=O)[C@H](C)N[P@](=O)(OC[C@H]1O[C@@](C#N)(c2ccc3c(N)ncnn23)[C@H](O)[C@@H]1O)Oc1ccccc1 | 0.87 | 0.61 | > 40 | > 40 | – | – | –
2 | CC(C)C[C@H](NCc1ccc(-c2ccccc2)cc1)C(=O)N[C@@H](Cc1c[nH]c2ccccc12)C(=O)NCc1ccccc1 | > 4 | > 4 | > 20 | 34.7 | 23.6 | > 25 | –
3 | C#CC[C@H](NC(=O)OC(C)(C)C)C(=O)N(Cc1ccccc1)Cc1cn(C)c2ccc(C(=O)OC)cc12 | 4 | 20 | 100 | 8.09 | > 25 | > 25 | 11.4
4 | COC(=O)c1ccc2c(c1)c(CN(CCc1ccc(-c3ccccc3)cc1)Cc1ccccc1)cn2CC(C)C | 5.98 | 0.44 | 100 | 31.5 | > 25 | > 25 | 3.26
5 | CC(C)(C)NC(=O)[C@H](Cc1c[nH]c2ccccc12)NC(=O)[C@H](Cc1ccccc1)NCc1ccc(-c2ccccc2)cc1 | 2.19 | 2.01 | > 100 | 1.49 | > 25 | > 25 | 19
6 | CC(C)C[C@H](NCc1ccc(-c2ccccc2)cc1)C(=O)N[C@@H](Cc1c[nH]c2ccccc12)C(=O)NC(C)(C)C | > 4 | > 4 | 20 | 10.6 | 1.73 | > 25 | > 25
7 | C#CC[C@H](NCc1ccccc1)C(=O)N[C@@H](Cc1c[nH]c2ccccc12)C(=O)NCc1ccc(-c2ccccc2)cc1 | 8.94 | 10.9 | ≥ 100 | 51.5 | 2.86 | > 25 | –
8 | C=CC[C@H](NCc1ccccc1)C(=O)N[C@@H](Cc1c[nH]c2ccccc12)C(=O)NCc1ccc(-c2ccccc2)cc1 | 63.1 | > 20 | > 100 | 78.4 | > 25 | > 25 | > 25
9 | C#CC[C@H](NCCC)C(=O)N[C@@H](Cc1c[nH]c2ccccc12)C(=O)NCc1ccc(-c2ccccc2)cc1 | > 20 | > 20 | > 100 | 42.4 | 22.7 | > 25 | –
10 | C#CC[C@H](NCc1ccc(-c2ccccc2)cc1)C(=O)N[C@@H](Cc1c[nH]c2ccccc12)C(=O)NC(C)(C)C | > 4 | > 4 | 20 | 4.67 | > 25 | > 25 | > 25
11 | CC(C)(C)NC(=O)[C@H](Cc1c[nH]c2ccccc12)NC(=O)[C@@H]1CCCN1C(=O)OC(C)(C)C (Boc-Pro-Trp-NHtBu) | > 100 | > 100 | > 100 | > 100 | 5.01 | > 25 | > 25
12 | C=CC[C@H](NC(=O)CCl)C(=O)N[C@@H](Cc1c[nH]c2ccccc12)C(=O)NCc1ccccc1 (ClAc-[AllylGly]-Trp-NHBn) | 0.32 | 1.37 | 100 | 38.7 | 1.72 | 0.67 | > 25
